Experimental data as given in ChEMBL document CHEMBL1154414, “In vitro and in vivo activities of T-705 against arenavirus and bunyavirus infections” (Antimicrob Agents Chemother, 2007).

What was measured:
[1] = Selectivity index, ratio of CC50 for african green monkey Vero 76 cells to EC50 for Sandfly fever Naples virus; assay type: toxicity, cell-based; details: read-out: Ratio CC50/EC50
[2] = Selectivity index, ratio of CC50 for african green monkey Vero 76 cells to EC50 for Punta Toro virus Adames; assay type: toxicity, cell-based; details: read-out: Ratio CC50/EC50
[3] = test system: Mus musculus; test: % Compound cleared in virus-infected po dosed mouse after 6 hrs; assay type: ADME, organism-based; details: in vivo
[4] = Cytotoxicity against african green monkey Vero cells after 7 to 8 days by neutral-red dye uptake assay; assay type: cell-based; details: chlorocebus sabaeus
Summary of the method: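 Subconfluent (50-70%) Vero cells received half-log drug dilutions without virus and were held at 37°C, 5% CO2 for 7-8 days. Cells were stained with 0.034% neutral red for 2 h, and the dye was extracted 30 min in ethanol with Sorenson's citrate buffer. Absorbance was read at 540 nm as % of untreated controls. CC50 was derived by regression.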

[5] = test system: Syrian golden hamster; details: in vivo, po, 72 h
[6] = Selectivity index, ratio of CC50 for african green monkey Vero cells to EC50 for Pichinde virus An 4763; assay type: toxicity, cell-based; details: read-out: Ratio CC50/EC50
[7] = species: Mus musculus; details: in vivo, po
[8] = Selectivity index, ratio of CC50 for african green monkey Vero 76 cells to EC50 for La Crosse virus; assay type: toxicity, cell-based; details: read-out: Ratio CC50/EC50
[9] = Selectivity index, ratio of CC50 for african green monkey Vero cells to EC50 for Tacaribe virus TRVL11573; assay type: toxicity, cell-based; details: read-out: Ratio CC50/EC50
[10] = Metabolic stability in po dosed mouse assessed as drug remaining after 6 hrs; assay type: ADME, organism-based; details: in vivo, read-out: Stability
[11] = Selectivity index, ratio of CC50 for african green monkey Vero 76 cells to EC50 for Rift Valley fever virus MP-12; assay type: toxicity, cell-based; details: read-out: Ratio CC50/EC50
[12] = Selectivity index, ratio of CC50 for african green monkey Vero cells to EC50 for Junin virus Candid-1; assay type: toxicity, cell-based; details: read-out: Ratio CC50/EC50
[13] = Cytotoxicity against african green monkey Vero 76 cells assessed as cell viability after 3 to 5 days; assay type: cell-based; details: chlorocebus sabaeus

NC(=O)c1nc(F)c[nH]c1=O [FAVIPIRAVIR]
selectivity ratio [1]: > 55
selectivity ratio [2]: > 33
%Cleared [3]: > 90%
CC50 [4]: 1110 µM
LD50 [5]: 1500 mg/kg/day
selectivity ratio [6]: 186
LD50 [7]: 707 mg/kg/day
selectivity ratio [8]: > 199
selectivity ratio [9]: 227
remaining at 6 h [10]: 10%
selectivity ratio [11]: > 196
selectivity ratio [12]: 239
CC50 [13]: > 6260 µM
